In publication PMC10948974 (Nature chemical biology, 2023):

Columns and labels:
[1] = molecular target: 14–3–3–NL + MEK1 + BRAF-R509H (Homo sapiens, UniProt Q02750); assay: 14–3–3–NL NanoBRET assay with dimer mutant BRAF-R509H; type: binding; conditions: 14–3–3–NL–Tram-bo assay configuration
[2] = molecular target: 14–3–3–NL + MEK1 + KSR1-R665H (Homo sapiens, UniProt Q02750); assay: 14–3–3–NL NanoBRET assay with dimer mutant KSR1-R665H; type: binding; conditions: 14–3–3–NL–Tram-bo assay configuration
MEK1–BRAF = MEK1–BRAF (Homo sapiens, UniProt Q02750); assay: Co-IP of MEK1 and FLAG-tagged BRAF from treated HEK293T cells; type: cell-based; conditions: 1 μM compound, 24 h
Method in brief: (§1)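 HEK293T cells (350,000/well) were transfected 24 h after seeding using Fugene HD. FLAG-BRAF or FLAG-KSR1 was given at 1 μg ml−1 for FLAG pulldown, or 0.5 μg ml−1 for endogenous MEK1 pulldown, each with 9 μg ml−1 carrier DNA. After 24 h, cells got 1 μM compound (0.1% DMSO) for 24 h. 100 μg of lysate was captured on anti-FLAG, anti-MEK1 or normal IgG beads (1 h, 4 °C), then eluted and western blotted for BRAF, MEK1 and FLAG.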

MEK1–KSR1 = MEK1–KSR1 (Homo sapiens, UniProt Q02750); assay: Co-IP of MEK1 and FLAG-tagged KSR1 from treated HEK293T cells; type: cell-based; conditions: 1 μM compound, 24 h
Method in brief: as §1

[3] = molecular target: 14–3–3–NL + MEK1 + CRAF-R401H (Homo sapiens, UniProt Q02750); assay: 14–3–3–NL NanoBRET assay with dimer mutant CRAF-R401H; type: binding; conditions: 14–3–3–NL–Tram-bo assay configuration
MEK1–NL + BRAF-V600E = MEK1–NL + BRAF-V600E (Homo sapiens, UniProt Q02750); assay: MEK1–NL NanoBRET coexpression assay with BRAF-V600E; type: binding; conditions: 1 μM Tram-bo

change in potency, BRAF-R509H versus BRAF [1]	change in potency, KSR1-R665H versus KSR1 [2]	effect on MEK1–BRAF interaction (co-IP) (MEK1–BRAF)	effect on MEK1–KSR1 interaction (co-IP) (MEK1–KSR1)	change in potency, CRAF-R401H versus CRAF [3]	decrease in potency (calculated Ki) with BRAF-V600E versus WT BRAF (MEK1–NL + BRAF-V600E)	Molecule
significant increase in potency	decrease in potency	–	–	–	–	O=C(c1ccc(F)c(F)c1Nc1ccc(I)cc1F)N1CC(O)([C@@H]2CCCCN2)C1 [cobimetinib]
insensitive	decrease in potency	stabilized	stabilized	decrease in potency	–	trametiglue
insensitive	–	stabilized	stabilized	–	~ 100 fold	CNS(=O)(=O)Nc1nccc(Cc2c(C)c3ccc(Oc4ncccn4)cc3oc2=O)c1F [CH5126766]

Molecule	change in potency, BRAF-R509H versus BRAF [1]	change in potency, KSR1-R665H versus KSR1 [2]	effect on MEK1–BRAF interaction (co-IP) (MEK1–BRAF)	effect on MEK1–KSR1 interaction (co-IP) (MEK1–KSR1)	change in potency, CRAF-R401H versus CRAF [3]	decrease in potency (calculated Ki) with BRAF-V600E versus WT BRAF (MEK1–NL + BRAF-V600E)
CC(=O)Nc1cccc(-n2c(=O)n(C3CC3)c(=O)c3c(Nc4ccc(I)cc4F)n(C)c(=O)c(C)c32)c1 [trametinib]	insensitive	small but significant decrease in potency	specifically reduced	–	–	–
